NLRP3 yeast inh: NALP3 inflammasome inhibitors in reconstituted yeast, primary screen, luminescence, uHTS; Yeast reconstituted NLRP3/ASC/caspase-1, beta-gal luminescence, 24 h; actives 0.39% (n = 330,000); inhibition, % at 10 µM;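 active = inhibition of 50% or more; inactive = inhibition below 50%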;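 note: plate controls were induced DMSO wells for no effect and uninduced yeast grown without galactose for full effect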
ALR H2O2 inh: inhibitors of human ALR sulfhydryl oxidase, primary screen, biochemical, H2O2 detection, HRP-luminol luminescence, single point; AID 485317, 2010; actives 3.8% (n = 290,000); FAD-linked sulfhydryl oxidase ALR (Homo sapiens), P55789; purified ALR, DTT oxidation; inhibition, % (concentration not given with the values);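 active = mean replicate inhibition above about 79%, with every replicate also reaching it, limit read from the data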
ATG4B inhibitor: ATG4B protease inhibitors, primary screen, biochemical, fluorescence, uHTS; ATG4B cleavage of LC3-PLA2, NBD-HPC fluorescence, 1 h; inhibition, % at 8.33 µM; actives 0.51% (n = 340,000); Cysteine protease ATG4B (Homo sapiens), Q9Y4P1; in the data active = inhibition above about 40%
NALP1 inh: NALP1 inflammasome inhibitors in reconstituted yeast, colorimetric, S. cerevisiae, triplicate retest; S. cerevisiae NALP1/ASC/caspase-1 growth, X-gal OD620, 72 h; inhibition, % at 10 µM; actives 0.61% (n = 280,000); AID 2071, 2009; in the data active = inhibition mostly above about 24%, no sharp cut-off; inactive = mostly below about 32%
Calb FLC: C. albicans growth inhibition with fluconazole, primary screen, CaCi-2 strain, Alamar Blue fluorescence | actives 0.57% (n = 300,000) | C. albicans CaCi-2 + fluconazole, 48 h | AID 1979, 2009 | growth inhibition, % (test concentration not listed);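 active = growth inhibition above about 58% in most replicates, limit read from the data, passing the limit was not always enough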;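 note: all wells also contain fluconazole at 8 µg/ml as a sub-toxic cotreatment; 0% = median of DMSO wells and 100% = median of geldanamycin control wells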
UCH37 DUB inh: inhibitors of human UCH37 deubiquitinase, primary screen, biochemical, Ub-AMC cleavage, fluorescence; AID 588478, 2011; inhibition, % (concentration not given with the values); purified proteasome/UCH37; actives 0.33% (n = 330,000);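 active = mean inhibition over replicate wells above about 20%, limit read from the data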;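 note: 0% = compound-free wells with enzyme and 100% = wells lacking proteasome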
Target sequence (Q9Y5K5 whole entry, looked up): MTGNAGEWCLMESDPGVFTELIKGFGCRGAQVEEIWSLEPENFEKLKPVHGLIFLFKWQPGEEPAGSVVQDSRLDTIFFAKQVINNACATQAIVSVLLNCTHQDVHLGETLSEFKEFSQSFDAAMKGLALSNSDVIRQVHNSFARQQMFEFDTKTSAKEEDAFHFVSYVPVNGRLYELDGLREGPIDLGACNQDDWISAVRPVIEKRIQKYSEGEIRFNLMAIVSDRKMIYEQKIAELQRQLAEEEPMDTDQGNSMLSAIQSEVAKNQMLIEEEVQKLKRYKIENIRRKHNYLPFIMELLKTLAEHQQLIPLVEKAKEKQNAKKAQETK
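Signal – fluorescence, ex 355 nm, em 460 nm · System – Proteasome-bound UCH37 · Input – 0.15 nM proteasome as dispensed · Timing – 30 min preincubation with enzyme, 25 min cleavage at room temperature · Read-out basis – percent inhibition of cleavage signal versus uninhibited and no-proteasome wells · Medium – Tris-HCl pH 7.4 with ATP-MgCl2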
Starred values were filed as active, the others as inactive; . = no result shown. This is a sample that favours compounds with a hit; in the whole collection about 4.8% have one here.

SMILES	NLRP3 yeast inh	ALR H2O2 inh	ATG4B inhibitor	NALP1 inh	Calb FLC	UCH37 DUB inh
Cc1cc(=O)[nH]c(NN=CC(C)c2ccccc2)n1 (stereo not given)	.	.	.	.	.	6.4
Cc1ccc(O)c(Nc2c3ccccc3nc3ccccc23)c1	17.3	98.8*	7.8	27.1	-13.2	-28.8
CC1CC(=NNC(=S)NC(C)C)CC(C)(C)C1 (stereo not given)	.	.	.	.	.	2.2
CC12CN3CCN(CC(C3)C1=NN=Cc1cccc([N+](=O)[O-])c1)C2	.	.	.	.	.	1.9
Cc1ccc(N(C)S(=O)(=O)c2cccc(C(=O)Nc3nnc(C4CC4)s3)c2)cc1	4.2	95.0*	-6.5	6.6	4.4	-1.0
O=C(COc1ccc(Cl)cc1Cl)NNC(=S)NCc1ccco1	10.0	83.2*	8.6	-11.0	25.5	-0.3
CCCc1ccc(OCc2ccc(C(=O)NN=Cc3cccc([N+](=O)[O-])c3)o2)c(OC)c1	.	.	.	.	.	6.3
COc1ccc(CNC(=S)Nc2ccc(-c3ccccc3)cc2)cc1	20.4	95.3*	-1.4	9.8	9.7	2.9
COc1ccc(-n2c(C)cc(/C=C3\SC(=S)NC3=O)c2C)cc1	14.6	24.1	22.5	-0.1	-2.3	6.1
Cc1nn(-c2ccccc2)c(C)c1/C=N/n1c(-c2ccccc2Br)n[nH]c1=S	3.6	96.2*	-0.2	17.7	0.9	.
COc1ccc(OC)c(S(=O)(=O)NNC(=S)Nc2ccc3c(c2)OCO3)c1	15.6	94.0*	6.5	-11.7	12.7	1.4
COc1ccc(NCC(O)Cn2cnc3c2c(=O)n(C)c(=O)n3C)cc1 (stereo not given)	1.7	98.4*	-5.0	-11.4	1.3	3.6
O=C(/C=C/Nc1ccccc1F)c1cccs1	24.5	.	12.3	56.6*	2.6	0.1
COc1ccc(C(=O)NN=C(C)c2cccc(NC(=O)C(F)(F)F)c2)cc1	.	.	.	.	.	-0.2
CCn1c(CSc2nc3ccccc3s2)nnc1SCC(=O)c1ccc(Cl)cc1	31.9	12.2	8.6	0.0	11.3	1.4
COc1cccc(NC(=O)c2cc([N+](=O)[O-])ccc2NC(=O)CNCC2CCCO2)c1 (stereo not given)	18.6	99.6*	-15.0	15.8	27.6	3.2
CCOC(=O)c1c(C)cc(=O)oc1C	15.5	2.7	-4.3	34.0	-4.0	4.8
CCCOc1ccc(CSC2=NCCN2)cc1[N+](=O)[O-]	6.2	99.4*	3.8	27.4	-7.1	-1.6
Cc1nnsc1SCCNC(=O)c1c(F)cccc1F	8.8	1.6	-3.4	33.9	2.6	0.7
Cc1cc(C)c(C(=O)N2CCCC(Nc3ccc(C)c(C)c3)C2)o1 (stereo not given)	16.3	99.3*	11.3	-1.4	13.2	1.4
Cc1ccc(C(=O)OCC(=O)NCc2ccco2)cc1	19.7	3.5	-7.2	40.9*	-6.2	6.1
Cc1ccc(-c2nc3ccccc3nc2Cl)cc1	0.9	91.4*	9.2	-7.4	-8.9	-4.9
CC(Nc1ccc2c(c1)OCCO2)C(=O)Nc1ccc2c(c1)OCO2 (stereo not given)	12.1	95.8*	-5.1	4.4	-18.9	3.9
O=C1c2ccccc2C(=O)c2[nH]cnc21	.	-51.6	-9.7	13.7	33.1	.
CCN(CC)S(=O)(=O)c1cccc(C(=O)NN=Cc2cccc(O)c2O)c1	.	.	.	.	.	1.8
CC1CC1c1ccc(/C=C(\C#N)C(=O)Nc2ccc(Cl)cc2)o1 (stereo not given)	18.9	-15.3	-7.0	14.5	4.9	0.5
Oc1c(C(c2ccccn2)N2CCCCC2)cc(Cl)c2cccnc12 (stereo not given)	18.7	82.8*	-1.2	9.7	8.6	2.0
CC(=NNC(=S)Nc1ccc(C)cc1)c1cccc(N)c1	.	.	.	.	.	-16.8
Cc1cc2n(n1)C(c1ccccc1)Nc1ccccc1-2 (stereo not given)	3.0	90.7*	-2.8	6.6	16.1	-30.4
CCOc1ccc(CCNC(=O)COC(=O)COc2ccccc2C)cc1OCC	10.5	-9.5	1.3	.	2.5	3.5
